Bioassay records (PubChem)
Sampled rows, rich in hits. Any-hit rate of the full collection: about 2.6%.
PRMT1 FP inh: PRMT1 (human) inhibition, primary screen | recombinant PRMT1, activity-based probe fluorescence polarization | inhibition, % at 2.79 µM | actives 1.3% (n = 370,000);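 active = inhibition above about 21% made by adding two undisclosed values, limit read from the data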
Target sequence (Q99873 whole entry, looked up): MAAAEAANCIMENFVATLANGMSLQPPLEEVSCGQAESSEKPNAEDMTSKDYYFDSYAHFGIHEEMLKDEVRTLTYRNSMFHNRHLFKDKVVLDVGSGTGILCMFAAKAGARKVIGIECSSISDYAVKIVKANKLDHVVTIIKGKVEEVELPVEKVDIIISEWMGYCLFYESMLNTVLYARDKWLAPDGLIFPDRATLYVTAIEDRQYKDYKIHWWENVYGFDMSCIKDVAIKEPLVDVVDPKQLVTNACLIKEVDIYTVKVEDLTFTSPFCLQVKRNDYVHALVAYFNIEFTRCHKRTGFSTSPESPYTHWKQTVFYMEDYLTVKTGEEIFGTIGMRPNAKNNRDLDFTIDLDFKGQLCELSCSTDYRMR
SIAE inh: inhibitors of human sialic acid acetylesterase SIAE | Q9HAT2 | SIAE FP-Rh probe binding, fluorescence polarization | inhibition, % at 9.66 µM | actives 0.69% (n = 370,000);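 active = inhibition above a cutoff: mean of compounds within the control limits plus 3 SD of those, cut at about 17% in these data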
TCR-CD3 inh: inhibitors of human TCR-CD3 interaction. TAMRA-labeled TCR probe fluorescence, biochemical. inhibition, % at 9.4 µM. actives 0.37% (n = 360,000); in the data active = inhibition above about 19%;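 note: recombinant mutant TCR 2C K166C tagged with TAMRA read by polarization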
mABHD4 FP: inhibitors of mouse ABHD4 | Q8VD66 | purified mABHD4, FP-Rh probe fluorescence polarization | inhibition, % at 8.92 µM | actives 0.54% (n = 370,000) | AID 720543;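 active = inhibition exceeding the mean over every tested compound plus 3 SD, cut at about 30% in these data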
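assay system = mABHD4 protein | compound dosing = single nominal dose of 8.92 µM, 0.89% DMSO final | read-out basis = percent inhibition of probe binding, normalized to plate controls | schedule = Enzyme–compound pre-incubation 45 min, then probe 60 min, both 25 °C | detection = fluorescence polarization, excitation 525 nm, emission 598 nm, BODIPY TMR filters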
HTRA1 inhibitor: blocks human HTRA1 serine peptidase | recombinant HTRA1, FP-rhodamine activity-based probe, fluorescence polarization | inhibition, % at 5.96 µM | Q92743 | AID 504803 | actives 0.5% (n = 340,000); in the data active = inhibition above about 36%
SIAE confirm: confirmation of human SIAE inhibitors | AID 1117263 | shares compounds with SIAE inh | SIAE FP-Rh activity-based probe, fluorescence polarization | inhibition, % at 9.66 µM | actives 13% (n = 2,300);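 active = mean inhibition of the replicates above the hit cutoff set in the primary screen, cut at about 17% in these data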;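 note: inhibitors lower polarization as more probe stays unbound to SIAE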
Hits are given with their value; - = inactive; . = no result given.

SMILES | PRMT1 FP inh | SIAE inh | TCR-CD3 inh | mABHD4 FP | HTRA1 inhibitor | SIAE confirm
COc1ccc(C)cc1N(CC(=O)N1CCCC1)S(C)(=O)=O | - | 18 | - | - | - | -
CCC[C@H]1[C@@H](N(C)Cc2ccccc2)CC[C@@]23CCCN2C(=O)CCC[C@@H]13 | - | - | . | - | . | .
CCOc1cc(/C=N/Nc2nc(-c3cccc(S(=O)(=O)N4CCCC4)c3)cs2)ccc1O | - | 21 | - | - | - | -
CN(C)c1ccc(NC(=O)c2cn(-c3ccccc3)nc2-c2cccs2)cc1 | - | 24.8 | - | - | - | 18.6
O=C(O)CC(C(=O)O)c1ccc(OCCCCOc2ccc(C(CC(=O)O)C(=O)O)cc2)cc1 (stereo not given) | - | 19.2 | - | - | - | -
COCCCN1C(=O)[C@H](CC(=O)NCCCCc2ccccc2)[C@]2(C(=O)OC)CCCCC=C12 | - | - | . | - | . | .
Cc1cc(C(=O)COC(=O)c2ccc[nH]c2=O)c(C)n1C1CC1 | - | 22.8 | - | - | - | -
CC1=CC(C)(C)N2C(=O)C3(NCCc4c3[nH]c3ccccc43)c3cccc1c32 (stereo not given) | - | 17.9 | - | - | - | -
CCCCCCCCCCOC(=O)Cn1c(COc2ccc(OC)cc2)[n+](C)c2ccccc21 | . | . | . | . | - | .
COc1ccc(C)c(NC(=O)[C@@H]2CCCN2S(=O)(=O)c2cccc3cccnc23)c1 | - | - | . | - | . | .
COC(=O)[C@]12C[C@H](CC(=O)NCc3ccccc3)C(=O)N(Cc3ccc(Cl)cc3Cl)C1=C[C@H](C(C)C)O[C@@H]2C1CC1 | - | - | . | - | . | .
Cc1sc2nc(CN3CCOCC3)nc(N3CCOCC3)c2c1C | - | 20.6 | - | - | - | -
COc1ccc(/C=N/c2oc(C)c(C)c2C#N)c(OC)c1 | - | - | - | - | - | .
CC(=O)N1c2ccccc2Oc2cc3ccccc3cc21 | - | - | - | - | - | .
Cc1cc[n+](-c2[nH]c(=O)sc2/C=N/N=C(\[O-])CCn2c3ccccc3c3ccccc32)cc1 | - | 24.3 | - | - | . | -
O=c1oc2cc(O)ccc2cc1-c1nc2c(s1)CCc1ccccc1-2 | - | 18.9 | - | - | - | -
CCN(Cc1ccccc1)C(=O)C1CCN(CC2CC=CCC2)CC1 (stereo not given) | - | 22 | - | - | - | -
Cc1cccc(NC(=S)N/N=C/c2c[nH]c3ccccc23)c1 | - | 32.5 | - | - | - | 27.7
O=C(CNC(=O)c1ccc(Cl)cc1Cl)OCN1C(=O)c2ccccc2C1=O | - | 19 | - | - | - | -
COc1ccc(CN2C(=O)N3Cc4ccccc4C3CS2(=O)=O)cc1 (stereo not given) | - | - | . | - | . | .
O=C1NC[C@H](Cc2ccc(O)cc2)N(CCc2cc(C(F)(F)F)cc(C(F)(F)F)c2)C1=O | - | - | - | - | . | .
C=CCN1C(=O)[C@@H](CC(=O)NCc2ccccc2)[C@]2(C(=O)OCC)CCCCC/C=C/12 | - | - | . | - | . | .
CC(=O)c1ccc(NC(=O)NC2CCCCN(Cc3ccc(Cl)cc3)C2=O)cc1 (stereo not given) | - | - | . | - | . | .
S=c1[nH]nc(-c2ccco2)n1/N=C/c1cccs1 | - | - | - | - | - | .
COC(=O)c1cc(S(=O)(=O)N2CCCN(C(C)=O)CC2)cn1C | - | - | . | - | . | .
SMILES | PRMT1 FP inh | SIAE inh | TCR-CD3 inh | mABHD4 FP | HTRA1 inhibitor | SIAE confirm
O=C(CCC(=O)N(CC(=O)NC1CCCC1)c1ccc(F)cc1)Nc1nccs1 | - | - | - | - | - | .
NC(Cc1ccc(C(F)(F)F)cc1)c1csc(NC(=O)Nc2ccccc2Cc2ccccc2)n1 (stereo not given) | - | 17.1 | - | - | . | 22.7
O=C(Cc1csc(NC(=O)c2ccc(F)cc2)n1)NO | - | 24.3 | - | - | - | -
COc1ccc(-n2c(Cc3cccn3C)nnc2SCC(=O)N2CCCC2)cc1 | - | 17.7 | - | - | - | -
Cc1ccc(S(=O)(=O)N(C)[C@H]2C[C@H]3c4cc(N5CCOCC5)ccc4CCN3C[C@H]2[C@H](C)O)cc1 | - | - | . | - | . | .
COC(=O)[C@H](C)NC(=O)Nc1ccccc1F | - | - | - | - | - | .
CN(C(=O)[C@H]1O[C@@H](n2cnc3c(=O)[nH]c(N)nc32)[C@H](O)[C@@H]1O)C1CCCCC1 | - | 40.6 | - | - | . | 45.9
